Screens from PubChem BioAssay.
Fibroblast inh – blocks proliferation of human lung fibroblasts | LL 47 human lung fibroblast viability, ATP luminescence; active compounds read low | viability, % at 10 µM | hit rate 1.1% among 85,000;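 active means viability at or below 50% in the single dose screen; inactive means viability above 50%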;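 further: compound exposure lasted 72 h before the ATP readout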
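Signal: luminescent ATP detection, CellTiter-Glo; assay system: LL 47 human lung fibroblasts; input: 1,150 cells/well; incubation: overnight cell rest, 72 h compound treatment at 37 °C; measure: % viability versus median cells-only luminescence; medium: IMEM growth medium with 15% fetal bovine serum; dosing: compound addition at 0.1% DMSO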
HUVEC prolif 384 – human endothelial cell proliferation inhibition | HUVEC proliferation, CellTiter-Glo luminescence, 72 h; active compounds read low | viability, % at 10 µM (by protocol) | hit rate 1.1% among 86,000 | AID 648;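 active means viability at or below 30%; inactive means viability above 30%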
Jurkat tox 60K – cytotoxic compounds reducing Jurkat cell viability; inhibition, % at 4 µM; AID 463; hit rate 1.2% among 56,000; Jurkat E6.1 viability, ATP luminescence, 48 h;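 active means inhibition above the mean inhibition of all tested compounds plus 3 SD, cut at about 28% in these data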
H69AR growth 86K – growth inhibitors of human H69AR lung tumor cells; H69AR lung tumor viability, ATP luminescence, 72 h; active compounds read low; viability, % at 10 µM; hit rate 6% among 85,000;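 active means viability at or below 40%; inactive means viability above 40%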;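 further: multidrug resistant small cell line overexpressing MRP-1 efflux transporter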
Each line names hits and unclear results; the compound was inactive in the other large screens. Most compounds without a hit are left out; they make up all but 6.4% or so of the library.

O=C(CSc1n[nH]c(-c2ccccc2)n1)c1ccccc1	none
CCN(CC)CCN(C)Cc1ccc(Br)cc1	none (no result: Jurkat tox 60K)
CCc1cc(-c2n[nH]c(C)c2Oc2ccc(C(C)C)cc2)c(O)cc1O	HUVEC prolif 384 2.5, H69AR growth 86K 1.1 (no result: Jurkat tox 60K)
CCOC(=O)N1CCC(Nc2cc(C)nc3c(-c4ccccc4OC)c(C)nn23)CC1	H69AR growth 86K 37.1
COc1cccc(Oc2cnc(N)nc2-c2ccc(OC)cc2O)c1	Jurkat tox 60K 91.0, H69AR growth 86K 16.6
Cc1cc(S(=O)(=O)Nc2ccc(F)cc2)c(C)s1	none (no result: Jurkat tox 60K)
Cc1nc(C)c(C(=O)Nc2ccc(Oc3ccccc3)cc2)o1	Jurkat tox 60K 30
CC(C)CC(C(=O)N1CCc2ccccc2C1)N1C(=O)c2ccccc2C1=O (configuration not stated)	none (no result: Jurkat tox 60K)
O=C(c1c[nH]c(C(=O)C(Cl)(Cl)Cl)c1)c1ccccc1Cl	H69AR growth 86K 23 (no result: Jurkat tox 60K)
CCCOC(=O)c1ccc(Oc2c(-c3ccc(O)cc3O)n[nH]c2C)cc1	none
CN1C(=O)CC(N2CCN(c3ccc(Cl)c(Cl)c3)CC2)C1=O (configuration not stated)	none (no result: Jurkat tox 60K)
CC(C)(C)CC(C)(C)c1ccc(O)c(CN2CCN(CCC#N)CC2)c1	H69AR growth 86K 5.8 (no result: Jurkat tox 60K)
O=C(NC1=NCCS1)C1CC2CCC1C2 (configuration not stated)	none
CC(Cc1ccc(O)c(O)c1)C(C)Cc1ccc(O)c(O)c1 (configuration not stated)	H69AR growth 86K 33 (no result: Jurkat tox 60K)
Oc1ccccc1Nc1nc(NCC2CCCO2)c2ccccc2n1 (configuration not stated)	none
C=CCn1c(N)c(C(=O)OC(C)(C)C)c2nc3ccccc3nc21	H69AR growth 86K 29.5 (no result: Jurkat tox 60K)
Cc1cc(NCCCN2CCOCC2)n2ncc(-c3ccc(Cl)cc3)c2n1	Fibroblast inh 46, H69AR growth 86K 24
c1ccc(CN2c3ccccc3-c3nc4ccccc4n3C2c2ccccn2)cc1 (configuration not stated)	H69AR growth 86K 32 (no result: Jurkat tox 60K)
CC1=CC(C)=Nc2ccc(C)cc2N1	H69AR growth 86K 18
COc1cccc(OC)c1C(=O)Nc1cc(C)on1	none (no result: Jurkat tox 60K)
CC(C)NC(=O)CSc1nncn1-c1ccccc1	none
O=C(Nc1ccc(C(=O)Oc2ccccc2)c(O)c1)c1ccco1	none
Cc1ccc2[nH]c(-c3ccccc3)cc(=O)c2c1	Jurkat tox 60K 98.4, H69AR growth 86K 33.1
O=C(Nc1sccc1C(=O)N1CCOCC1)c1cccnc1	none
CCOC(=O)N1CCC(N2CCN(S(=O)(=O)c3ccc(NC(C)=O)cc3)CC2)CC1	none (no result: Jurkat tox 60K)
CCCCN(C)S(=O)(=O)c1cc(Br)cc2c1N(C(=O)C1CC1)CC2	H69AR growth 86K 31.4 (no result: Jurkat tox 60K)
Cc1nc(N)sc1-c1nnc(SCC(=O)Nc2nccs2)n1C	none
O=C(CSc1ccc2c(c1)OCCO2)Nc1ccc(Br)cc1	none (no result: Jurkat tox 60K)
COc1ccccc1NC(=O)N(Cc1cc2cc(OC)c(OC)cc2[nH]c1=O)CC1CCCO1 (configuration not stated)	none
Cc1ccc(S(=O)(=O)N(CC(=O)N2CCN(c3ccc(F)cc3)CC2)C2CCCCC2)cc1	none (no result: Jurkat tox 60K)
O=C(NCCOC(=O)C1COc2ccccc2O1)c1cccnc1 (configuration not stated)	none (no result: Fibroblast inh, HUVEC prolif 384, H69AR growth 86K)
Cc1ccc(NCc2nnc(SCC(=O)c3ccccc3)n2Cc2ccco2)c(C)c1	none (no result: Jurkat tox 60K)
CC(C)C(=O)Nc1ccc(Cc2ccc(NC(=O)C(C)C)c(O)c2)cc1O	none (no result: Jurkat tox 60K)
Cc1ccc2c(c1)[nH]c1c(N3CCN(Cc4ccccc4)CC3)ncnc12	HUVEC prolif 384 15.4, Jurkat tox 60K 33.5
O=C(CCn1nnc2ccccc21)Nc1nnc(-c2ccccc2F)s1	none
CCCCN1CCc2c1nc1ccc(Br)cc1c2N	Fibroblast inh 28.1, HUVEC prolif 384 13.3 (no result: Jurkat tox 60K)
Cn1c(NCCCO)nc2c1c(=O)n(Cc1ccccc1F)c(=O)n2C	none (no result: Jurkat tox 60K)
COC(=O)c1cc(NC(=O)c2ccc(Cn3cc(Cl)cn3)o2)cc(C(=O)OC)c1	Fibroblast inh 6.8, H69AR growth 86K 2.7
CC(=O)N(CC(C)(C)CC=C(C)C)c1ccccc1	none
Cc1onc(-c2ccccc2)c1C(=O)Nc1ccccc1N1CCOCC1	H69AR growth 86K 31.4
Cc1cc(=O)[nH]c(SCC(=O)C23CC4CC(CC(C4)C2)C3)c1C#N	H69AR growth 86K 17.5
COc1ccc(/C(N)=N/OC(=O)c2cccc([N+](=O)[O-])c2)cc1OC	none (no result: Jurkat tox 60K)
Cc1ccccc1/C(N)=N/OC(=O)/C=C/c1ccccc1	H69AR growth 86K 8.9 (no result: Jurkat tox 60K)
O=C(CSc1ccc2nnc(-c3ccc(Cl)cc3)n2n1)N1CCc2ccccc21	none (no result: Jurkat tox 60K)
Cc1c(Cl)cccc1Nc1nc(N)nc(CSc2ncccn2)n1	H69AR growth 86K 1.4
O=C(/C=C(\O)c1ccc(Cl)cc1)C(=O)NNC(=O)C(O)(c1ccccc1)c1ccccc1	H69AR growth 86K 24 (no result: Jurkat tox 60K)
O=C(c1ccco1)N1CCN(c2ncnc3scc(-c4cccs4)c23)CC1	none
COc1ccc2[nH]c3c(N4CC(C)OC(C)C4)ncnc3c2c1 (configuration not stated)	none (no result: Jurkat tox 60K)
COCCCNC(=O)c1ccc(Cn2c(=O)c3ccccc3n(Cc3cc(C)ccc3C)c2=O)cc1	H69AR growth 86K 39.2 (no result: Jurkat tox 60K)
CCOCCCNS(=O)(=O)c1ccc(Br)cc1	none
Cc1cc(NCCCn2ccnc2)n2ncc(-c3ccc(Cl)cc3)c2n1	Fibroblast inh 22, HUVEC prolif 384 9.4, H69AR growth 86K 19 (no result: Jurkat tox 60K)
COc1cc2[nH]c3c(N4CCN(c5ccc(Cl)cc5)CC4)ncnc3c2cc1OC	H69AR growth 86K 6.9
COc1ccc(-c2cc(C(F)(F)F)nc(SCCC(=O)N3CCOCC3)n2)cc1	H69AR growth 86K 38.5 (no result: Fibroblast inh)
CC(=O)Nc1nc2ccc(-c3nc4ccccc4o3)cc2s1	none (no result: Fibroblast inh, HUVEC prolif 384, H69AR growth 86K)
COc1ccccc1N(C(C)=O)c1nc(C)cc(C)c1C#N	none (no result: Jurkat tox 60K)
CCOc1ccc(-c2n[nH]c(C)c2Oc2ccccc2OC)c(O)c1	none
CN(C)S(=O)(=O)c1ccc2nc(NC(=O)c3cccs3)sc2c1	H69AR growth 86K 29 (no result: Jurkat tox 60K)
COc1cc(-c2nnc3sc(-c4cccs4)nn23)cc(OC)c1OC	H69AR growth 86K 20.8
O=C(Nc1nc2cc3c(cc2s1)OCO3)C1=COCCO1	H69AR growth 86K 25.5
Cc1cc(=O)[nH]c(SCC(=O)O)c1C#N	none (no result: Jurkat tox 60K)
CN(C)c1nc(NS(=O)(=O)c2ccc(Cl)cc2)nc(N(C)C)n1	none
Cc1nnc2sc(-c3ccc(NC(=O)c4cccnc4)cc3)nn12	H69AR growth 86K 10
CC(=O)Nc1ccc(-c2nnc(SCC(=O)n3c4c(c5ccccc53)CCCC4)n2C)cc1	H69AR growth 86K 35.2
Cn1c(=O)oc2cc(S(=O)(=O)N3CCN(c4cccc(Cl)c4)CC3)ccc21	H69AR growth 86K 24
O=C(OCC(=O)c1c[nH]c2ccccc12)c1ccco1	none
